Data as given in ChEMBL document CHEMBL4613269, “2-((4-Arylpiperazin-1-yl)methyl)benzonitrile Derivatives as Orally Available Inhibitors of Hepatitis C Virus with a Novel Mechanism of Action” (J Med Chem, 2020).
Calls of active or inactive are those of the source. No cut-off for these calls is given here.

Experiments:
[1] = test system: Hepatitis C virus; assay: Synergistic antiviral activity against HCV infected in human Huh7.5 cells assessed as reduction in HCV core protein level by measuring (q) value at 0.1 uM in presence of 0.025 uM simeprevir incubated for 72 hrs by Western blot assay based Webb method relative to control; assay type: functional, Hepacivirus hominis
In short: (§1)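 Huh7.5 cells in 6-well plates were infected with HCV in the presence of 0.1 μM test compound combined with simeprevir 0.025 μM, sofosbuvir 0.1 μM or daclatasvir 0.016 nM. Western blot at 72 h gave HCV core protein relative to actin, normalized to control. q calculated by Webb's method (q<1 antagonism, =1 addition, >1 synergy); over 3 independent experiments.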

[2] = test system: Hepatitis C virus; assay: Antiviral activity against HCV GS4.3 infected in human Huh7.5 cells assessed as reduction in viral replication at 1 uM simultaneously treated with viral infection for 15 mins to 2 hrs and measured after 72 hrs by In-Cell Western assay; assay type: functional, organism-based; settings: Hepacivirus hominis
In short: (§2)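 Huh7.5 cells infected with HCV while incubated with compound, either for 4 h across a concentration series or at 1.0 µM for varied times down to 15 min. Supernatant then replaced with fresh medium. Intracellular Core protein measured by In-Cell Western at 72 h.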

[3] = Half life in Sprague-Dawley rat at 5 mg/kg, iv measured after 0.08 to 72 hrs post dose by LC-MS/MS analysis; assay type: ADME, organism-based; settings: in vivo
In short: (§3)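 Single dose to fasted (12 h) animals: oral gavage 15 mg/kg as suspension in 0.5% CMC-Na, or iv 5 mg/kg dissolved in citric acid buffer pH 5.0 with 2.5% DMSO. Jugular vein blood on heparin at 0.08 (iv only) to 72 h. Plasma assayed by LC-MS/MS; parameters from noncompartmental analysis.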

[4] = Clearance in Sprague-Dawley rat at 5 mg/kg, iv measured after 0.08 to 72 hrs post dose by LC-MS/MS analysis; assay type: ADME, organism-based; settings: in vivo; in short: as §3
[5] = test system: Hepatitis C virus; assay: Antiviral activity against HCV GS4.3 infected in human Huh7.5 cells assessed as […] at 0.008 to 1 uM pre-incubated with drug for 2 hrs before viral infection and measured after 72 hrs by Western blot assay; assay type: functional, organism-based; settings: Hepacivirus hominis
[6] = Cmax in Sprague-Dawley rat at 5 mg/kg, iv measured after 0.08 to 72 hrs post dose by LC-MS/MS analysis; assay type: ADME, organism-based; parameters: dose 5 mg/kg, route intravenous; settings: in vivo; in short: as §3
[7] = Bioavailability in Sprague-Dawley rat at 5 mg/kg, iv measured after 0.08 to 72 hrs post dose by LC-MS/MS analysis; assay type: ADME, organism-based; settings: in vivo; in short: as §3
[8] = Toxicity in Kunming mouse assessed as induction of mortality at 250 to 1000 mg/kg dosed via single oral gavage and measured on day 7 post treatment; assay type: organism-based; settings: in vivo
In short: (§4)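 Kunming mice, 4 groups of n = 6 (3 male, 3 female). Fasted from 12 h before to 1 h after dosing. Single oral gavage of 250, 500 or 1000 mg/kg suspended in 0.5% CMC-Na, or vehicle alone. Followed for 7 days: survival, body weight before and at day 7. Day-7 blood taken for AST, ALT, urea nitrogen and creatinine.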

[9] = Selectivity index, ratio of CC50 for cytotoxicity in African green monkey Vero E6 cells to EC50 for Antiviral activity against Zika virus infected in Vero E6 cells; assay type: toxicity, cell-based, Vero C1008; settings: read-out: Ratio CC50/EC50
[10] = Apparent Volume of distribution in beagle dog at 15 mg/kg, po measured after 0.08 to 72 hrs post dose by LC-MS/MS analysis; assay type: ADME, organism-based, Canis lupus familiaris; settings: in vivo; in short: as §3
[11] = Cytotoxicity in MDCK cells assessed as reduction in cell viability; assay type: cell-based, Canis lupus familiaris; settings: dog
[12] = Apparent Volume of distribution in Sprague-Dawley rat at 15 mg/kg, po measured after 0.08 to 72 hrs post dose by LC-MS/MS analysis; assay type: ADME, organism-based; settings: in vivo; in short: as §3
[13] = test system: Hepatitis C virus; assay: Antiviral activity against HCV with wild type glycoprotein E1 infected in human Huh7.5 cells assessed as reduction in viral RNA levels incubated for 72 hrs by qRT-PCR analysis; assay type: functional, organism-based, Hepacivirus hominis; settings: Huh7.5, 72 h
In short: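 Huh7.5 cells seeded 24 h, then infected with wild-type (or mutant) HCV with compound added at the same time. Incubated 72 h. Intracellular HCV RNA measured by qRT-PCR, 2^-ΔCt method, normalized to GAPDH. Eight-step 1:5 serial dilutions in triplicate; EC50 by Reed & Muench; three independent experiments.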

[14] = test system: Hepatitis C virus; assay: Antiviral activity against HCV GS4.3 infected in human Huh7.5 cells assessed as reduction in viral replication at 0.3125 to 5 uM simultaneously treated with viral infection for 4 hrs and measured after 72 hrs by In-Cell Western assay; assay type: functional, organism-based; settings: Hepacivirus hominis; in short: as §2
[15] = test system: Hepatitis C virus; assay: Synergistic antiviral activity against HCV infected in human Huh7.5 cells assessed as reduction in HCV core protein level by measuring (q) value at 0.1 uM in presence of 0.1 uM sofosbuvir incubated for 72 hrs by Western blot assay based Webb method relative to control; assay type: functional, Hepacivirus hominis; in short: as §1
[16] = AUC (0 to 72 hrs) in beagle dog at 15 mg/kg, po measured after 0.08 to 72 hrs post dose by LC-MS/MS analysis; assay type: ADME, organism-based, Canis lupus familiaris; parameters: time < 72 hr, dose 15 mg/kg, route oral; settings: in vivo; in short: as §3
[17] = test system: Hepatitis C virus; assay: Induction of HCV GS4.3 viral particles inactivation infected in human Huh7.5 cells assessed as reduction in viral protein levels at 1 uM pre-incubated with virus for 2 hrs before viral infection and measured after 72 hrs by Western blot assay; assay type: functional, organism-based; settings: Hepacivirus hominis
In short: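 Huh7.5 cells inoculated with HCV stock pre-treated 2 h with 1.0 μM compound, then diluted 20-fold (final 0.05 μM). Control stocks were treated with 0.05 μM or 1.0 μM. Intracellular proteins were extracted and analysed by western blot at 72 h, with HCV Core/actin ratio normalized to control.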

[18] = test system: Hepatitis C virus; assay: Antiviral activity against HCV GS4.3 infected in human Huh7.5 cells assessed as reduction in viral NS3 protein levels at 0.1 to 5 uM incubated for 14 days by Western blot assay; assay type: functional, organism-based; settings: Hepacivirus hominis
[19] = Selectivity index, ratio of CC50 for cytotoxicity in human Huh7.5 cells assessed as reduction in cell viability incubated for 96 hrs by MTT assay to EC50 for antiviral activity against HCV J6/JFH/JC1 infected in human Huh7.5 cells incubated for 72 hrs by In-Cell Western assay; assay type: toxicity, cell-based; settings: read-out: Ratio CC50/EC50
In short: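 HCVcc (MOI=0.1) infected Huh7.5 cells co-treated with eight-step 1:5 serial dilutions, triplicate wells. After 72 h, fixed, permeabilized, and stained for HCV Core and GAPDH with IR-dye secondaries. Core normalized to GAPDH. CC50 came from MTT at 96 h in uninfected Huh7.5 cells. EC50/CC50 were derived by Reed & Muench, mean ± SD of three independent experiments.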

[20] = test system: Hepatitis C virus; assay: Resistance index, ratio of EC50 for antiviral activity against HCV with glycoprotein E1 F291V mutant infected in human Huh7.5 cells to EC50 for Antiviral activity against HCV with wild type glycoprotein E1 infected in human Huh7.5 cells; assay type: functional, Hepacivirus hominis
In short: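 Huh7.5 cells seeded at 3×10^4/cm² and incubated 24 h, then infected with wild-type or E1 F291V mutant HCV while simultaneously treated with compound in eight-step 1:5 serial dilutions, run in triplicate. Intracellular HCV RNA was read by qRT-PCR at 72 h (2^-ΔCT, normalized to GAPDH). EC50 by Reed & Muench; the index is mutant EC50 over wild-type EC50.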

[21] = Toxicity in Kunming mouse assessed as effect on […] level at 250 to 1000 mg/kg dosed via single oral gavage and measured on day 7 post treatment; assay type: organism-based; settings: in vivo; in short: as §4

CN(C)CCN(C)c1ccc(C#N)c(CN2CCN(c3ccc(Cl)cc3)CC2)c1
Ratio [1]: 1.05
Activity [2]: Active
half-life [3]: 14.3 h
clearance [4]: 18.1 mL/min/kg
Activity [5]: inactive
Cmax [6]: 617 ng/mL
bioavailability [7]: 59%
Activity [8]: Non-Toxic
selectivity ratio [9]: 3
Vz [10]: 238.11697 L/kg
CC50 [11]: 4280 nM
Vz [12]: 34.83407 L/kg
EC50 [13]: 6 nM
Activity [14]: Dose-dependent effect
Ratio [15]: 1.08
AUC(0-t) at 72 h [16]: 1280 ng·h/mL
Activity [17]: inactive
Activity [18]: inactive
selectivity ratio [19]: 111 to 154
Ratio EC50 [20]: 20
Activity [21]: Non-Toxic
